HIV Rev-RRE inh = disrupts HIV-1 Rev binding to RRE RNA. P05866. Rev peptide-RRE RNA binding, FRET. inhibition, % at 8 µM. hit rate 0.79% among 97,000. AID 704;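 active = inhibition above the screen-wide mean plus 3 SD, cut at about 35% in these data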;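 also: 0% = median DMSO wells and 100% = median Neomycin B control wells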
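Test system: labelled RRE RNA duplex and labelled Rev peptide. Times: 5 min compound–RNA preincubation, then 15 min with peptide, 25 °C. Doses: single-dose 8 µM. Measured by: FRET, excitation 480 nm, emission 540 nm donor and 671 nm acceptor. Measure: % inhibition of FRET ratio versus controls.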
DAT uptake mod = human DAT dopamine uptake with cocaine, either direction | LLC-PK1 hDAT cells, [14C]-dopamine uptake with cocaine IC80; actives deviate in either direction | B-score at 10 µM | hit rate 1.3% among 110,000;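 active = Z score or B-score, a plate-position-corrected score, falls beyond the plate's 99.7% confidence bounds, in either direction; inactive = both scores lie inside the 99.7% bounds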;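 also: scored against the spread of the other compound wells on the same plate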
Measles CPE = protection of cells from measles virus | Measles virus-infected cells, CPE protection, absorbance | hit rate 1.5% among 140,000 | AID 841 | protection (pct of control), % at 4 µM; in the data active = protection mostly above about 24%, no sharp cut-off; inactive = mostly below about 26%
Phagocytosis inh = inhibitors of macrophage phagocytosis; hit rate 0.07% among 110,000; J774A.1 macrophage IgG-bead phagocytosis, imaging; inhibition, % at 5 µM;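 active = inhibition above the mean of the plate negative controls plus 5 SD, cut at about 13% in these data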;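 also: phagocytic index as fraction of beads internalized from green versus red external bead signal; plate controls were DMSO negative control for no effect and cytochalasin-D positive control for full effect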
Cav3 T inh = human Cav3.2 channel inhibition, primary screen. AID 449739. hit rate 4% among 100,000. Cav3.2-expressing cells, Fluo-4 calcium fluorescence FDSS; stronger effect = lower value. B-score at 10 µM;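 active = single-dose well whose peak fluorescence ratio is a statistical outlier from its plate by either plate-standardised score or position-corrected B-score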
PTK2B oligo ant = blocks oligomerization of human Pyk2 in cells. Q14289. Q293 cells, Pyk2 FERM NanoBiT luminescence; stronger effect = lower value. z-score (the deposit names both 25 µM and 10 µM). hit rate 0.83% among 99,000. AID 1347419;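 active = Z-score of -3 or lower, scaled per plate to the spread of control and sample wells; inactive = z-score above -3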;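 also: negative z-score means lost luminescence so less FERM oligomerization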
Target sequence (Q14289 whole entry, looked up): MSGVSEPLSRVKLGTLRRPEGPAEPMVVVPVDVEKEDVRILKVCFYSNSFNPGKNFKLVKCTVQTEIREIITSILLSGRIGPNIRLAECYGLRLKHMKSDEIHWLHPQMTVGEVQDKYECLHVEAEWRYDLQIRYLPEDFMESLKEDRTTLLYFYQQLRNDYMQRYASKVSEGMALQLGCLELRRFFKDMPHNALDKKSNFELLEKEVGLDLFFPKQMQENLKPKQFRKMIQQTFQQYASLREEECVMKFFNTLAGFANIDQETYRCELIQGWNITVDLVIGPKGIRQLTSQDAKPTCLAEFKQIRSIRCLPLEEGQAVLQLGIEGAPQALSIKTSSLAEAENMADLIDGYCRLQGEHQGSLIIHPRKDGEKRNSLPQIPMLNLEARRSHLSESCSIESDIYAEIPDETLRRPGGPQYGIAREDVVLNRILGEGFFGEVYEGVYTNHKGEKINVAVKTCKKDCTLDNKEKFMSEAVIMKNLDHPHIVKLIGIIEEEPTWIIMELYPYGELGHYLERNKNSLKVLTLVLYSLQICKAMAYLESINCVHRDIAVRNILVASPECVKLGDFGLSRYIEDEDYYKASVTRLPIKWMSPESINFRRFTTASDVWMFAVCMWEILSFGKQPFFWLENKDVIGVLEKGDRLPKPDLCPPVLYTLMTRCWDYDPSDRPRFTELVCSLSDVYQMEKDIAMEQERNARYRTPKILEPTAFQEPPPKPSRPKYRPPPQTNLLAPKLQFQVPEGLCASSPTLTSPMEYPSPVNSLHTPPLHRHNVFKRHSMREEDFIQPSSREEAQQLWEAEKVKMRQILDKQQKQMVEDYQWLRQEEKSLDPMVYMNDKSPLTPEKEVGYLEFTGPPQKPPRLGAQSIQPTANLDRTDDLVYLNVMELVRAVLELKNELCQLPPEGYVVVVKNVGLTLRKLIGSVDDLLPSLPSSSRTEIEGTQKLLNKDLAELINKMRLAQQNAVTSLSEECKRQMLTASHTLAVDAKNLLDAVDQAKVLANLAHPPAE
* = called active by the depositor; x = not tested or not shown; [ ] = another dose, or the depositor's remark. Most compounds without a hit are left out; they make up all but 5.9% or so of the library.

SMILES	HIV Rev-RRE inh	DAT uptake mod	Measles CPE	Phagocytosis inh	Cav3 T inh	PTK2B oligo ant
COc1ccc(-c2cc(C(F)(F)F)c3c(=O)n(-c4ccccc4)[nH]c3n2)cc1	0.2	-0.00922	9.5	x	-0.37	-4.11*
COC(=O)c1cc(OC)c(OC)cc1NC(=S)N1CCN(c2ccccc2)CC1	-0.1	1.12	19.9	-0.5	0.0866	0.04
Clc1ccccc1-c1nc2nc3ccccc3nc2n1-c1ccc2c(c1)OCO2	x	x	16.4	2.9	x	x
CCN(CCCNC(=O)CCc1nc(-c2ccc(C)cc2)no1)c1cccc(C)c1	-5.8	0.0681	37.3	-1.0	-8.15*	1.39
CCn1ncc(/C=N\NC(=O)c2ccc3c(c2)c(C)c(C)n3Cc2ccccc2)c1C	-1.2	1.38	20.6	0.3	-5.71*	-1.94
COc1ccc(NC(=O)CSC2=C(C#N)C(c3ccco3)C3=C(CCCC3=O)N2)c(OC)c1 (configuration not stated)	9.2	-2.66*	9.6	-0.5	0.295	0.42
COc1ccc(CN(C(=S)Nc2ccccc2)C2CC(=O)N(c3ccc(F)cc3)C2=O)cc1 (configuration not stated)	10.6	0.202	19.7	0.1	-0.322	-0.44
CC(O)(CS(=O)(=O)Cc1ccccc1)C(=O)Nc1cccc(C(F)(F)F)c1 (configuration not stated)	2.5	-2.81*	9.6	x	-2.59	-0.05
CCOc1ccc(S(=O)(=O)N2CCCC2)cc1	4.6	0.664	2.4	-0.3	0.299	0.61
COc1ccc(-c2cn3cccnc3n2)cc1NC(=O)c1ccc(Br)o1	-2.3	0.794	4.3	0.1	1.64	-3.18*
O=S(=O)(c1ccc2nc(COc3ccc(Cl)cc3Cl)[nH]c2c1)N1CCOCC1	5.9	0.0378	52.6*	0.2	-2.49	-1.16
CCc1[nH]nc2c1C1(C(=O)N(Cc3ccccc3)c3ccccc31)C(C#N)=C(N)O2 (configuration not stated)	14.1	1.41	10.2	2.5	-1.56	-1.34
CCC(C)(C)n1nnnc1C(c1ccc(C)cc1)N1CCN(Cc2ccc3c(c2)OCO3)CC1 (configuration not stated)	6.1	1.84	6.7	x	-4.44*	-1.41
COc1ccc(NS(=O)(=O)c2ccc(O)c(C(=O)OCC(=O)Nc3ccc4c(c3)OCCO4)c2)cc1	x	x	5.6	-6.0	x	x
Cc1cccc(C)c1NC(=S)NC(=O)CCc1ccccc1	-0.8	-0.405	14.5	6.5	-2.29	2.05
CC1(C)Cc2c(sc3c2c(=N)n(Cc2ccco2)c(=O)n3CC(=O)Nc2cccc(Cl)c2)CO1	x	-0.00884	14.5	0.0	-5.22*	-0.15
CCOc1ccc(/C=N/NC(=O)Cc2csc(Nc3cccc(C(F)(F)F)c3)n2)c(OCC)c1	7.3	1.01	26.2	x	-0.642	-1.47
Cc1ccc(N2C(=O)N(CC(=O)N(C)Cc3ccccc3)C(=O)C2C)cc1 (configuration not stated)	2.2	0.605	4.1	1.4	0.138	-0.51
Oc1c(Cl)cc(Cl)cc1C=Nc1ccccc1N1CCCC1	x	x	11.2	-8.8	x	x
CCOC(=O)Cn1nnnc1C(CC)N(Cc1cccs1)Cc1cc2ccc(OC)cc2[nH]c1=O (configuration not stated)	1.6	0.757	19.5	1.0	-3.7*	0.75
COc1ccc(C(=O)Oc2coc(CSc3nnc(NC(=O)c4cccs4)s3)cc2=O)cc1	x	x	2.8	-3.7	x	x
Cc1ccc(S(=O)(=O)N2CCC(=O)N(C(COCc3ccc(C(F)(F)F)cc3)Cc3ccccc3)CC2)cc1 (configuration not stated)	x	0.464	1.2	x	1.14	x
COCCNc1nc(-c2cc(-c3ccc(Cl)cc3)on2)cc(C(C)C)n1	x	0.054	x	x	0.678	x
S=c1[nH]nc(-c2ccncc2)n1/N=C/c1cccc2ccccc12	x	x	29.3*	-5.2	x	x
CCCCn1c(=N)n(CC(=O)c2ccco2)c2ccccc21	-0.8	0.0263	4.2	x	x	0.98
SMILES	HIV Rev-RRE inh	DAT uptake mod	Measles CPE	Phagocytosis inh	Cav3 T inh	PTK2B oligo ant
CCOc1ccc(NS(=O)(=O)c2ccc(SC)cc2)cc1	7.6	1.27	8.1	x	-5.87*	-0.91
CC(OC(=O)c1nsc(Cl)c1Cl)C(=O)NC(C)(C)C (configuration not stated)	0.2	0.342	14.8	x	0.943	1.49
CCCn1c(SCC#N)nc2c(c1=O)C1(CCCC1)Cc1ccccc1-2	4.5	-0.712	6.4	-0.5	-4.21*	-1.25
Cc1ccc2oc(-c3ccc(C)c(NC(=O)Cc4cccs4)c3)nc2c1	1.1	x	8.2	x	x	0.43
CCN(CC)C1=N/C(=C\c2ccc(OC)cc2)C(=O)N1c1ccccc1	x	x	68.9*	-6.4	x	x
O=C(NNS(=O)(=O)c1ccc2ccccc2c1)c1cccs1	x	x	28.5	-11.0	x	x
O=C(Nc1cccnc1)c1ccc2c(c1)C(=O)N(Cc1cccnc1)C2=O	8.3	0.701	4.1	-2.3	0.0294	-1.33
C/C=C1\COC(C(=O)NCc2cccc(OC)c2OC)(C(F)(F)F)C=C1C=C1CCCCC1 (configuration not stated)	x	x	x	x	-4.21*	x
O=C(c1ccc2snnc2c1)N1CCN(c2ccccc2)CC1	4.3	0.158	2.6	0.2	-0.18	-0.42
Cc1ccc(C)c(N2CCN(C(=O)Cc3cn(C)c4ccccc34)CC2)c1	7.5	2.14	7.2	-4.0	-5.38*	0.31
O=C(CN(c1ccc(Cl)cc1)S(=O)(=O)c1ccccc1)N/N=C/c1ccco1	6.6	0.609	26.1	-1.0	-5.98*	0.2
COc1cccc(C2C=C(c3cccs3)Nc3ncnn32)c1OC (configuration not stated)	18.9	-0.363	8.4	x	-1.51	-1.47
O=C(c1ccccc1C(=O)N1CCN(c2ccc(F)cc2)CC1)N1CCN(c2ccc(F)cc2)CC1	14.9	0.0971	1.8	-0.3	-4.11*	0.65
Cc1ccc(-n2c(Cc3cccn3C)nnc2SCC(=O)NCc2ccc3c(c2)OCO3)cc1	2.1	0.111	5.9	-1.2	-5.01*	-0.38
CCCCNC(=O)c1onc(CSc2cccc3ccccc23)c1C(=O)O	-1.9	0.448	15.3	x	-3.1*	x
CCOC(=O)C(=O)c1cn(C2OCC(OC(C)=O)C(OC(C)=O)C2OC(C)=O)c2ccccc12 (configuration not stated)	x	x	14.8	-16.9	x	x
CC(=O)CC(=O)Nc1ccc(Nc2ccccc2)cc1	x	x	8.3	-4.7	x	x
COc1ccc(C2N(S(=O)(=O)c3ccc(C)cc3)CCN2S(=O)(=O)c2ccc(C)cc2)cc1	20.5	0.0429	2.2	-1.3	-2.72	0.23
N=C1/C(=C/c2cccs2)C(=O)N=C2SN=C(SCc3ccccc3)N12	3.5	-0.922	28.1	x	-7.74*	-1.39
O=C(CSc1nnc(-c2cccs2)n1-c1ccccc1)N1CCOCC1	-1.4	1.33	37.8*	-1.1	0.756	0.11
Clc1ccc(C2=CSC3=NCCN23)cc1Cl	4.6	-0.614	54.5*	-3.4	-0.59	0.01
CCCCC(c1nnnn1CC1CCCO1)N1CCN(c2cc(Cl)ccc2C)CC1 (configuration not stated)	-1.9	-0.393	0.8	-0.9	-5.27*	-1.89
CC(C)Cn1c(N)c(C(=O)COC(=O)c2cc(-c3ccco3)nc3ccccc23)c(=O)n(C)c1=O	-20.5	x	2.8	1.4	x	x
COc1ccc(C(=O)Nc2cc(C(C)=O)c(/C=C/N(C)C)oc2=O)cc1	121.8*[fluorescence artefact?]	x	4.1	x	x	-0.21
O=C(c1ccccc1CCc1ccccc1)N1CCOCC1	2.0	-6.81*	23.4	-0.1	-0.0528	0.22
CC1(C)CC(=O)C(C=Nc2ccncc2)=C(O)C1	7.7	-0.617	x	x	1.58	1.28
